Laboratory results from ChEMBL document CHEMBL4828755, “A sulfonyl fluoride derivative inhibits EGFRL858R/T790M/C797S by covalent modification of the catalytic lysine” (Eur J Med Chem, 2021).
Calls of active or inactive are those of the source. No cut-off for these calls is given here.

What was measured:
[1] = molecular target: Rho-associated protein kinase 1 (Homo sapiens) (UniProt Q13464); test: Inhibition of GST-tagged human recombinant ROCK1 (1 to 535 residues) expressed in baculovirus expression system at 1 uM by Z'-LYTE assay
In short: (§1)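 Z'-LYTE FRET kinase panel; phosphorylation of a reference peptide measured with ATP at each enzyme's Km. Compounds tested in 1% DMSO at 0.1 and/or 1 μM. Values are means of two independent experiments with standard deviations.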

[2] = molecular target: Mitogen-activated protein kinase 14 (Homo sapiens) (UniProt Q16539); test: Inhibition of GST-tagged human full length recombinant p38 alpha expressed in Escherichia coli at 1 uM by Z'-LYTE assay; in short: as §1
[3] = test system: Epidermal growth factor receptor (Homo sapiens), P00533 [L858R,T790M,C797S]; test: Covalent binding affinity to recombinant EGFR L858R/T790M/C797S triple mutant (unknown origin) assessed as Lys745 sulfonylation in tryptic digested peptide IPVAIK745ELR at enzyme:compound molar concentration ratio of 1:5 incubated for 1 hr and measured following tryptic digestion by isotopic profiling analysis
In short: (§2)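 Recombinant triple-mutant EGFR co-incubated with inhibitor at 1:5 molar ratio for 1 h in Kinase Buffer A (50 mM HEPES pH 7.5, 10 mM MgCl2, 1 mM EGTA, 0.01% Brij-35); DMSO vehicle control. Reduced with DTT (15 min, 60°C), alkylated with iodoacetamide, trypsin-digested overnight at 37°C (1:10 trypsin:protein), C18 cleanup, analysed by LC-HRMS in ESI positive mode.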

[4] = test system: Epidermal growth factor receptor (Homo sapiens), P00533 [L858R,T790M,C797S]; test: Covalent binding affinity to recombinant EGFR L858R/T790M/C797S triple mutant (unknown origin) assessed as Lys745 sulfonylation in tryptic digested peptide IPVAIK745ELR at enzyme:compound molar concentration ratio of 1:5 incubated for 1 hr and measured following tryptic digestion by LC-HRMS analysis; in short: as §2
[5] = molecular target: Vascular endothelial growth factor receptor 2 (Homo sapiens) (UniProt P35968); test: Inhibition of His-tagged human recombinant VEGFR2 (789 to 1356 residues) expressed in baculovirus expression system at 1 uM by Z'-LYTE assay; in short: as §1
[6] = molecular target: Tyrosine-protein kinase Blk (Homo sapiens) (UniProt P51451); test: Inhibition of His-tagged human full length recombinant BLK expressed in baculovirus expression system at 1 uM by Z'-LYTE assay; in short: as §1
[7] = molecular target: T1, Epidermal growth factor receptor (Homo sapiens, UniProt P00533, C797S/L858R/T790M); test: Inhibition of EGFR L858R/T790M/C797S triple mutant (unknown origin) using […] preincubated with enzyme and ATP at 10XKm for 3 hrs followed by substrate addition and measured after 1 hr by TR-FRET assay
[8] = molecular target: T2, Inhibitor of nuclear factor kappa-B kinase subunit beta (Homo sapiens) (UniProt O14920); test: Inhibition of GST-tagged human full length recombinant IKKbeta expressed in baculovirus expression system at 1 uM by Z'-LYTE assay; in short: as §1
T2 sequence (whole entry): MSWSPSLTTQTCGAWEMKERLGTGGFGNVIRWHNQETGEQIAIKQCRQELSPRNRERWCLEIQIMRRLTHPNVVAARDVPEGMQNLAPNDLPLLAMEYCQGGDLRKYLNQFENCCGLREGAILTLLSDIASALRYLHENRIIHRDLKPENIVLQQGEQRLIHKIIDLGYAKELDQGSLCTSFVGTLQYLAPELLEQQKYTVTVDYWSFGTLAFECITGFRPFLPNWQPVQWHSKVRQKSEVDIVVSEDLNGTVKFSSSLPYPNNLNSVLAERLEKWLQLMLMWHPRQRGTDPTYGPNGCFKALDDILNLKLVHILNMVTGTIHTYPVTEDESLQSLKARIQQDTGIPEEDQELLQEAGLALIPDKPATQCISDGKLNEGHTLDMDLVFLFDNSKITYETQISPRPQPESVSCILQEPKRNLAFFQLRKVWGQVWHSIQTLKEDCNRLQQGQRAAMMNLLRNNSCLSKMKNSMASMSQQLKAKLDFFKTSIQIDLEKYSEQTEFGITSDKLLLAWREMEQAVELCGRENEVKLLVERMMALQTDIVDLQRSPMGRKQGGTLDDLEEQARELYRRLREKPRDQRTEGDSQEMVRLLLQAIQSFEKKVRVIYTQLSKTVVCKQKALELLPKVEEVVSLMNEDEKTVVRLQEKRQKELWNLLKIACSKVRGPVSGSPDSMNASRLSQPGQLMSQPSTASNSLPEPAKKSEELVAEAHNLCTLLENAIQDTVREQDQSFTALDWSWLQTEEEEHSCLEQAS

[9] = molecular target: T1, Epidermal growth factor receptor; test: Inhibition of EGFR L858R/T790M/C797S triple mutant (unknown origin) using […] preincubated with enzyme and ATP at Km for 3 hrs followed by substrate addition and measured after 1 hr by TR-FRET assay
[10] = molecular target: Fibroblast growth factor receptor 4 (Homo sapiens) (UniProt P22455); test: Inhibition of His-tagged human recombinant FGFR4 ([…] residues) expressed in baculovirus expression system at 1 uM by Z'-LYTE assay; in short: as §1
[11] = molecular target: Cyclin-dependent kinase 5 (Homo sapiens) (UniProt Q00535); test: Inhibition of GST/His-tagged human full length recombinant CDK5 expressed in baculovirus expression system at 1 uM by Z'-LYTE assay; in short: as §1
[12] = molecular target: Platelet-derived growth factor receptor alpha (Homo sapiens) (UniProt P16234); test: Inhibition of GST-tagged human recombinant PDGFR alpha (550 to 1089 residues) expressed in baculovirus expression system at 1 uM by Z'-LYTE assay; in short: as §1
[13] = molecular target: Tyrosine-protein kinase JAK1 (Homo sapiens) (UniProt P23458); test: Inhibition of GST-tagged human recombinant JAK1 (866 to 1154 residues) expressed in baculovirus expression system at 1 uM by Z'-LYTE assay; in short: as §1
[14] = molecular target: AMP-activated protein kinase, AMPK (Homo sapiens) (UniProt P54646+O43741+P54619+Q9UGJ0+Q9Y478+Q13131+Q9UGI9); test: Inhibition of human recombinant AMPK at 1 uM by Z'-LYTE assay; assay type: protein-complex assay; in short: as §1
[15] = molecular target: Tyrosine-protein kinase Lck (Homo sapiens) (UniProt P06239); test: Inhibition of human recombinant LCK at 1 uM by Z'-LYTE assay; in short: as §1
[16] = molecular target: Mitogen-activated protein kinase 3 (Homo sapiens) (UniProt P27361); test: Inhibition of GST-tagged human full length recombinant ERK1 expressed in Escherichia coli at 100 to 1000 nM by Z'-LYTE assay; details: dose 100-1000 nM
[17] = test system: Epidermal growth factor receptor (Homo sapiens), P00533 [UNDEFINED MUTATION]; test: Inhibition of EGFR del19/T790M/C797S triple mutant (unknown origin) using fluoresceine-labelled poly-GT peptide as substrate up to 10 uM preincubated with enzyme for 3 hrs followed by substrate and ATP addition by TR-FRET assay; details: dose microM <=10, time 3.0 hrs
[18] = molecular target: Vascular endothelial growth factor receptor 2 (Homo sapiens) (UniProt P35968); test: Inhibition of His-tagged human recombinant VEGFR2 (789 to 1356 residues) expressed in baculovirus expression system at 100 to 1000 nM by Z'-LYTE assay; details: dose 100-1000 nM; in short: as §1
[19] = molecular target: T2, Inhibitor of nuclear factor kappa-B kinase subunit beta (Homo sapiens); test: Inhibition of GST-tagged human full length recombinant IKKbeta expressed in baculovirus expression system at 100 to 1000 nM by Z'-LYTE assay; details: dose 100-1000 nM

Chain of Vascular endothelial growth factor receptor 2 (Homo sapiens) (P35968 whole entry, the tested form may be a part): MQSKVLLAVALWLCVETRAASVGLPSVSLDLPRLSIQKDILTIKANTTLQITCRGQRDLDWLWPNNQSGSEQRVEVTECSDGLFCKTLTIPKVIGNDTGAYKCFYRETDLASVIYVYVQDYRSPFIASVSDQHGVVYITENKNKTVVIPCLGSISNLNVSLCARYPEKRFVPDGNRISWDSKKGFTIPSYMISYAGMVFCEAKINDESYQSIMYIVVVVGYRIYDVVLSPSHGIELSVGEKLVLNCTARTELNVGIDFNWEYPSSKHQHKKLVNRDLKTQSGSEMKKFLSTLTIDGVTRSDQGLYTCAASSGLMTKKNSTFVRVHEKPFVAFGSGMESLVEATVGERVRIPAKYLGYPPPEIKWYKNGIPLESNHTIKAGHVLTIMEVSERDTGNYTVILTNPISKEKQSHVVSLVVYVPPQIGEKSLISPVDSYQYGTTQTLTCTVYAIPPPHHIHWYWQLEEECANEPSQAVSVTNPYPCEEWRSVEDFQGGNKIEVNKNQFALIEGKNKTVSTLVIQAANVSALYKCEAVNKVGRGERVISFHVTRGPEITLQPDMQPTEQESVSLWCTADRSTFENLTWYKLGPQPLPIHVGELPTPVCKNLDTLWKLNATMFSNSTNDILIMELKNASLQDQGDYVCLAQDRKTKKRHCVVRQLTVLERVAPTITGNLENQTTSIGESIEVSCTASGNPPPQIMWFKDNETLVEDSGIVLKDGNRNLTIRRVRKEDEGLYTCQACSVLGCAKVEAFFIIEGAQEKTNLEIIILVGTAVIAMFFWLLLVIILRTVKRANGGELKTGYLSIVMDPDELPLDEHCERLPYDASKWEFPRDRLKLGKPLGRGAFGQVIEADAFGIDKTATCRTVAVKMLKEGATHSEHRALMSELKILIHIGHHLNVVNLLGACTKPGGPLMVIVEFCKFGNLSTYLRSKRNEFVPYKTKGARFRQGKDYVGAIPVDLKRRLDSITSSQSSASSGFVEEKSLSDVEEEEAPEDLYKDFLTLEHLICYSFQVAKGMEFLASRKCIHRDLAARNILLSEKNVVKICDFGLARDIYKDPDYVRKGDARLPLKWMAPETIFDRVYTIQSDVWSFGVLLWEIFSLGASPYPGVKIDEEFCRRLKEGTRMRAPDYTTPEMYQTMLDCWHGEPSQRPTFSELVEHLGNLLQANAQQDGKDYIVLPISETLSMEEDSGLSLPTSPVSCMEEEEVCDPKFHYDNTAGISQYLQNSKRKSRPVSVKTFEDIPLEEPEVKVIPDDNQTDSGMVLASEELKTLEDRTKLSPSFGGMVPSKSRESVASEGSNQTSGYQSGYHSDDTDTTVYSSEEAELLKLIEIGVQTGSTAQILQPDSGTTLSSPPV
Chain of Platelet-derived growth factor receptor alpha (Homo sapiens) (P16234 whole entry, the tested form may be a part): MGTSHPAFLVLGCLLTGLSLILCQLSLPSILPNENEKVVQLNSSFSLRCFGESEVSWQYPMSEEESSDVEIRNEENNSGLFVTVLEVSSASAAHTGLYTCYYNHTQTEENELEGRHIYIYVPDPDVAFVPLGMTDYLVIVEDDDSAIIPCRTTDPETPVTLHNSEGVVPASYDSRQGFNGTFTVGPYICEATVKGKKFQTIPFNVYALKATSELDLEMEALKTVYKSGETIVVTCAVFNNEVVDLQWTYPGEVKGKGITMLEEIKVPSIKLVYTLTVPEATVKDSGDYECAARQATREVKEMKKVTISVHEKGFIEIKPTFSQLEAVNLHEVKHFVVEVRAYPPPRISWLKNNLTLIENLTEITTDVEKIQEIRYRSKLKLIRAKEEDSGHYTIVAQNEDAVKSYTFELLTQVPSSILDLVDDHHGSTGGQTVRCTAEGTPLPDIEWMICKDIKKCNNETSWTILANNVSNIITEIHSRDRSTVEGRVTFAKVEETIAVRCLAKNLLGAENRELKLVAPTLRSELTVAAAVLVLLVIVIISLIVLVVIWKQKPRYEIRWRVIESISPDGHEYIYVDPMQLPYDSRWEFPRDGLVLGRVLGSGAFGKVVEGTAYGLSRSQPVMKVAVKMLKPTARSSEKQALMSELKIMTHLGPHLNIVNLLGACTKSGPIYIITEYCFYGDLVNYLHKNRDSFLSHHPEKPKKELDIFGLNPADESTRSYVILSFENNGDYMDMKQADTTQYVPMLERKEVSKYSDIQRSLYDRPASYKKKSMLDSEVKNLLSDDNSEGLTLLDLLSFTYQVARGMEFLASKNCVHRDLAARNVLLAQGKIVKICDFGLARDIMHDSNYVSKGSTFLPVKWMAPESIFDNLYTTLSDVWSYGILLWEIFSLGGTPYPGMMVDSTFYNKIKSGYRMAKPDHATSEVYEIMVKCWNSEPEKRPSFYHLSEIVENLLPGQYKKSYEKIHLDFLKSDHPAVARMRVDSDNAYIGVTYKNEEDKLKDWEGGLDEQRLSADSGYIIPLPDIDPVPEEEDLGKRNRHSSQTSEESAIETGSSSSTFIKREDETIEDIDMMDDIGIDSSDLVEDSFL
Chain of Cyclin-dependent kinase 5 (Homo sapiens) (Q00535 whole entry, looked up, the tested form may be a part): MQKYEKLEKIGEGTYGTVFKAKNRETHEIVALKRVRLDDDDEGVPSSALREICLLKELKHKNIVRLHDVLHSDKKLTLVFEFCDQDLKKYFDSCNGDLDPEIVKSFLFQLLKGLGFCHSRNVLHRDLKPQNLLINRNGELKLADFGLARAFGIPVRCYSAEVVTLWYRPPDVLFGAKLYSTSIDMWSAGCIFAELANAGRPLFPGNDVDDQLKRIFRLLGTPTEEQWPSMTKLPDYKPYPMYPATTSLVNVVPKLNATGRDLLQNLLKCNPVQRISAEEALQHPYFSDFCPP
Chain of Rho-associated protein kinase 1 (Homo sapiens) (Q13464 2-1354 limits assumed): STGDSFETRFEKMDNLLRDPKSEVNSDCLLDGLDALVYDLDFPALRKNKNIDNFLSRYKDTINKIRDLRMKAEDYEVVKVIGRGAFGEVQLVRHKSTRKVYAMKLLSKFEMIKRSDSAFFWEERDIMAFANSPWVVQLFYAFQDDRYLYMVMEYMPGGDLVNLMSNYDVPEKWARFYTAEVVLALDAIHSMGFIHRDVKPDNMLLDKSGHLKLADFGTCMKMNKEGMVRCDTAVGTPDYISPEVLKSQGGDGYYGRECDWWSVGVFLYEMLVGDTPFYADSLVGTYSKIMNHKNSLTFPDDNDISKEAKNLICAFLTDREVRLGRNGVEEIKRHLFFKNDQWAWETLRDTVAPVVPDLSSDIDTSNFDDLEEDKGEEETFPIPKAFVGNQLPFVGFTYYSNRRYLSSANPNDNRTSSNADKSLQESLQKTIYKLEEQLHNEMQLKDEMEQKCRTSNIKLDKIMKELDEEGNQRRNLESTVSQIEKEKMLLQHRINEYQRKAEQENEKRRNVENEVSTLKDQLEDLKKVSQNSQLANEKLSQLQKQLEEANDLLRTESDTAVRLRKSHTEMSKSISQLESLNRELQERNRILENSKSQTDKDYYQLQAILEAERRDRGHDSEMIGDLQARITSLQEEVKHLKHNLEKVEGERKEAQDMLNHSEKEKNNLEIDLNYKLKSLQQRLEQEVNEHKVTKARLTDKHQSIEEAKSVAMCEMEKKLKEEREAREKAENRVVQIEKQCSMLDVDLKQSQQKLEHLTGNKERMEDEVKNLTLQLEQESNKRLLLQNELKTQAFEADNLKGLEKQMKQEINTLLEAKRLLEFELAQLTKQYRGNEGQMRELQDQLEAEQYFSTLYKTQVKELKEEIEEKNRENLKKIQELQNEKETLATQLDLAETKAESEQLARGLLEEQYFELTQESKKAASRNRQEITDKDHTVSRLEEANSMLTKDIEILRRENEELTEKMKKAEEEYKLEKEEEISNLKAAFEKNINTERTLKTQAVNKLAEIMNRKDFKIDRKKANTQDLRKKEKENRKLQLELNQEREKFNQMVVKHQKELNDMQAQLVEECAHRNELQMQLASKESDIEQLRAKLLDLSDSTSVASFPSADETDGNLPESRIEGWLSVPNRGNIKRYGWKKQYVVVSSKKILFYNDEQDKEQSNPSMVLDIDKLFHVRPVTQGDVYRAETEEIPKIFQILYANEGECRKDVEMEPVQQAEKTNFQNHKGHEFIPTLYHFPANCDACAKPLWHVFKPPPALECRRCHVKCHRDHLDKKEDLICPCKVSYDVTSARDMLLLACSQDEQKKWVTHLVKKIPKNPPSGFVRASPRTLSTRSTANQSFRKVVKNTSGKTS
Chain of Tyrosine-protein kinase Blk (Homo sapiens) (P51451 2-505 limits assumed): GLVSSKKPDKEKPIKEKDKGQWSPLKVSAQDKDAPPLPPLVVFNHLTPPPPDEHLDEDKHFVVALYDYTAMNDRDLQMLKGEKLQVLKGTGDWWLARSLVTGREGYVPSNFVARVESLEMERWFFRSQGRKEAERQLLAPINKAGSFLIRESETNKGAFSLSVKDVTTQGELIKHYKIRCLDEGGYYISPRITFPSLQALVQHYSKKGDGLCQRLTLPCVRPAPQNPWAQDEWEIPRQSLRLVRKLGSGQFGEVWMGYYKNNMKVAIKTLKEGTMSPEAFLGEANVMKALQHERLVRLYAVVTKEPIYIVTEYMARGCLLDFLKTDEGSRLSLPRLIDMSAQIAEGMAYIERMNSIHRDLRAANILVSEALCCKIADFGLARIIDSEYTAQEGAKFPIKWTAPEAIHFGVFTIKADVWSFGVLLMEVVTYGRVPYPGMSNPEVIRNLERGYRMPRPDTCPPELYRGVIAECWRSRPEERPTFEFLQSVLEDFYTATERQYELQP
Chain of Mitogen-activated protein kinase 14 (Homo sapiens) (Q16539 whole entry): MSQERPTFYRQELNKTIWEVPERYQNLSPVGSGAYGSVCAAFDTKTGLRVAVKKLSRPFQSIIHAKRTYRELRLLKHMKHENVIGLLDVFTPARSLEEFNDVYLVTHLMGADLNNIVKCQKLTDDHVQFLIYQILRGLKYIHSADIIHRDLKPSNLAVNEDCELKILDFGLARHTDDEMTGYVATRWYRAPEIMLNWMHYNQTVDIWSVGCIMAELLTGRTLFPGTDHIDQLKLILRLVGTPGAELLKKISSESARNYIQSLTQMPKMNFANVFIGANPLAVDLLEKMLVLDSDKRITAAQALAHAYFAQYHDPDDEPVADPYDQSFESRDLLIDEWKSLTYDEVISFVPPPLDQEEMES

SMILES	inhibition [1]	inhibition [2]	Activity [3]	Activity [4]	inhibition [5]	inhibition [6]	IC50 [7]	inhibition [8]	IC50 [9]	inhibition [10]	inhibition [11]	inhibition [12]	inhibition [13]	inhibition [14]	inhibition [15]	inhibition [16]	inhibition [17]	inhibition [18]	inhibition [19]
COc1cc(N2CCN(C(C)=O)CC2)ccc1Nc1ncc(Cl)c(Nc2ccc(NCc3ccc(S(=O)(=O)F)cc3)cc2)n1	< 25%	< 25%	Active	Active	< 25%	100%	23 nM	< 25%	2.8 nM	< 25%	90%	< 25%	Active	100%	100%	–	–	–	–
C#CCNC(=O)c1cc(Nc2cc(C3CC3)[nH]n2)nc(N2CCN(Cc3ccc(S(=O)(=O)F)cc3)CC2)n1	–	–	–	–	–	–	–	–	–	–	–	–	–	–	–	inactive	inactive	inactive	inactive
